Measurements collected from several papers.
Target: Myosin light chain kinase, smooth muscle (MYLK, Homo sapiens, UniProt Q15746)

With `O=C1NC(=O)c2cc(Nc3ccc(F)cc3)c(Nc3ccc(F)cc3)cc21` the remaining signal was 100% (cell-free assay; 0.5 µM).
With `COCCOc1nc(-c2ccc(Cl)nc2)nc2c1CN(C(=O)c1ncn3ccccc13)CC2` the remaining binding was 70% (cell-free assay, competition with immobilised ligand; 0.1 µM).
For `CC(C)(C)c1nc(-c2cccc(NS(=O)(=O)c3c(F)cccc3F)c2F)c(-c2ccnc(N)n2)s1`, the remaining activity was 74% (enzyme activity, inhibitor, radiometric; 1 µM).
The remaining activity of `O=C(Nc1cnn(-c2csc(C(=O)NC3COC3)c2)c1)Nc1c(F)cccc1Cl` is reported as 95.9% (enzyme activity, inhibitor; 5 µM).
For `CC(C)(O)[C@H]1CC[C@H](Nc2ccc3ncc(-c4cccc(C(F)(F)F)c4)n3n2)CC1`, the remaining activity was 99.8% (enzyme activity, inhibitor; 1 µM).
`N#CCCc1ccc2c(c1)-c1[nH]c3ccc([N+](=O)[O-])cc3c1CC(=O)N2` has a remaining signal of 95.2% (cell-free assay; 0.5 µM).
`Cn1cnc(Br)c1C1=CN(c2ncnc3[nH]cnc23)CCS1` gave an inhibition of 33.5% (enzyme activity, inhibitor, radiometric; 50 nM).
For `Cn1c(=O)n(-c2ccc(C(C)(C)C#N)cc2)c2c3cc(-c4cnc5ccccc5c4)ccc3ncc21`, the remaining activity was 109% (enzyme activity, inhibitor; 10 µM).
`Cn1nc(C(=O)NCc2ccc(C(=O)O)cc2)cc1-c1ccc2[nH]ccc2c1` gave a remaining binding of 62% (cell-free assay, competition with immobilised ligand; 0.1 µM).
The remaining activity of `FC(F)c1nc2ccccc2n1-c1nc(N2CCOCC2)nc(N2CCOCC2)n1` is reported as 91% (enzyme activity, inhibitor; 10 µM).
The ΔTm of `Cn1c2c(Cl)c(Cl)ccc2c2cc(N)[nH]c(=O)c21` is reported as 0.1 °C (thermal stability, DSF; 10 µM).
`COc1cc(Nc2cnc(C#N)c(O[C@H](C)CN(C)C)n2)ncc1-c1cnn(C)c1` has a remaining activity of 80% (enzyme activity, inhibitor, radiometric; 1 µM).
`COc1cc(/C=C/C(=O)CC(=O)/C=C/c2ccc(O)c(OC)c2)ccc1O` gave an activity vs control of 70% (enzyme activity, inhibitor; 1 µM).
`O=C(Nc1cccnn1)N1CCC(=Cc2cccc(Oc3ccc(C(F)(F)F)cn3)c2)CC1` gave a remaining binding of 100% (cell-free assay, competition with immobilised ligand; 1 µM).
`Cn1cncc1C1=CN(c2ncnc3[nH]cnc23)CCS1` gave an inhibition of 18.2% (enzyme activity, inhibitor, radiometric; 50 nM).
`C[S+]([O-])c1ccc(-c2nc(-c3ccncc3)c(-c3ccc(F)cc3)[nH]2)cc1` (centres unmarked) has a remaining signal of 101% (cell-free assay; 0.5 µM).
`CN(c1ncccc1CNc1nc(Nc2ccc3c(c2)CC(=O)N3)ncc1C(F)(F)F)S(C)(=O)=O` gave an inhibition of 16.6% (enzyme activity, inhibitor; 1 µM).
With `O=C1c2ccccc2-c2n[nH]c3cccc1c23` the activity vs control was 48% (enzyme activity, inhibitor; 0.5 µM).
`CC(=O)Nc1c(C(C)=O)c(=O)n(C)c2nc(-c3ccc(Cl)cc3Cl)c(-c3ccc(Cl)cc3)cc12` gave a remaining binding of 100% (cell-free assay, competition with immobilised ligand; 1 µM).
`Cc1sc(C(=O)NC2COC2)cc1-n1cc(NC(=O)Nc2c(F)cccc2Cl)cn1` has a remaining activity of 103% (enzyme activity, inhibitor; 10 µM).
The remaining binding of `O=C(NC[C@@H]1[C@H]2CN(C(=O)OCc3cc(C(F)(F)F)cc(C(F)(F)F)c3)C[C@@H]12)c1ccc2[nH]nnc2c1` is reported as 88% (cell-free assay, competition with immobilised ligand; 1 µM).
With `Nc1nc(Nc2ccccc2)sc1C(=O)c1c(F)cccc1F` the remaining activity was 29% (enzyme activity, inhibitor; 10 µM).
With `C[C@H](c1ccc(F)cc1)N(Cc1cccc(C(=O)O)c1)C(=O)c1cnc2ccccc2c1` the remaining binding was 76% (cell-free assay, competition with immobilised ligand; 1 µM).
For `Cc1cnn2ncc(-c3ccnc(N(C)C)n3)c2c1`, the remaining binding was 99% (binding; 1 µM).
`CC(C)(C)C(=O)c1sc(NC2CCCCC2)nc1N` gave a remaining activity of 74% (enzyme activity, inhibitor; 10 µM).
The remaining binding of `CO[C@H]1CC[C@H](CNc2ccc(S(=O)(=O)NC(=O)c3ccc(N4CCN(CC5=C(c6ccc(Cl)cc6)CC(C)(C)CC5)CC4)cc3Oc3cnc4[nH]ccc4c3)cc2[N+](=O)[O-])CC1` is reported as 50% (cell-free assay, competition with immobilised ligand; 1 µM).
